The record followed here is ChEMBL document CHEMBL5030505, “Assessment of NR4A Ligands That Directly Bind and Modulate the Orphan Nuclear Receptor Nurr1” (J Med Chem, 2020).

Common to all, as to type: cell-based
In data set [1] the target is Nuclear receptor subfamily 4 group A member 2 (Homo sapiens) (UniProt P43354). Put plainly: Modulation of full length human Nurr1 expressed in HEK293T cells co-transfected with luciferase reporter plasmid harboring NurRE response element assessed as decrease in luciferase activity at 1.95 to 125 uM incubated for 18 hrs by luciferase reporter gene assay. Conditions: filed as modulator, dose 1.95-125 µM. The gist of the method:
(§1)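 Full-length Nurr1 plasmid, alone (2 μg) or 1 μg plus full-length RXRα (1 μg), cotransfected with 3xNBRE- or 3xNurRE-luciferase reporter (6 μg) using Lipofectamine 2000, 18 h. Cells replated at 10,000/well for 4 h. Four ligand concentrations, or vehicle (water, ethanol or DMSO), added in quadruplicate for 18 h. Luciferase read. Fold change vs vehicle, mean ± s.e.m., one-way ANOVA vs vehicle.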
Background: Reporter assays use an easily measured gene product as a stand-in for the process of interest.

Data set [2] has the same target. In words: Modulation of full length human Nurr1 expressed in PC12 cells co-transfected with luciferase reporter plasmid harboring NurRE response element assessed as decrease in luciferase activity at 1.95 to 125 uM incubated for 18 hrs by luciferase reporter gene assay. Conditions: PC-12, filed as modulator, dose 1.95-125 µM. The gist of the method: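 Here PC12 cells (FK-12 medium, 15% horse serum, 2.5% FBS, 37°C, 5% CO2) received full-length Nurr1 (2 μg) without RXRα, plus 3xNBRE- or 3xNurRE-luciferase reporter (6 μg), for 18 h. Cells were replated at 10,000/well for 4 h, then treated with ligand or vehicle in quadruplicate for 18 h. Luciferase luminescence was normalized to vehicle-treated cells. Results are mean ± s.e.m. (n=4) from 2 independent experiments, with one-way ANOVA against vehicle.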

The target is the same in data set [3]. In words: Modulation of full length human Nurr1 expressed in HEK293T cells co-transfected with RXRalpha and luciferase reporter plasmid harboring NurRE response element assessed as decrease in luciferase activity at 1.95 to 125 uM incubated for 18 hrs by luciferase reporter gene assay. As to conditions: filed as modulator, dose 1.95-125 µM. The gist of the method: as §1

Data set [4] has the same target. In words: Modulation of full length human Nurr1 expressed in SK-N-BE(2) cells co-transfected with luciferase reporter plasmid harboring NBRE response element assessed as increase in luciferase activity at 1.95 to 125 uM incubated for 18 hrs by luciferase reporter gene assay. As to conditions: SKNBE2, filed as modulator, dose 1.95-125 µM. The procedure, abridged:
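Transfection of SK-N-BE(2)-C cells (1:1 EMEM/F12, 10% FBS, 37°C, 5% CO2) used full-length Nurr1 alone (2 μg, no RXRα) with 3xNBRE- or 3xNurRE-luciferase reporter (6 μg) for 18 h. Cells were replated at 10,000/well for 4 h, then exposed to ligand or vehicle in quadruplicate for 18 h. Luminescence was expressed as fold over vehicle, as mean ± s.e.m. (n=4) from 2 independent experiments, one-way ANOVA against vehicle.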

For data set [5] the target is unchanged. Put plainly: Modulation of full length human Nurr1 expressed in SKNBE(2) cells co-transfected with RXRalpha and luciferase reporter plasmid harboring NurRE response element assessed as increase in luciferase activity at 1.56 to 6.25 uM incubated for 18 by luciferase reporter gene assay. Conditions: SKNBE2, filed as modulator, dose 1.56-6.25 µM, time 18.0 hrs.

The target is the same in data set [6]. Put plainly: Modulation of full length human Nurr1 expressed in HEK293T cells co-transfected with RXRalpha and luciferase reporter plasmid harboring NurRE response element assessed as decrease in luciferase activity at 1.56 to 6.25 uM incubated for 18 by luciferase reporter gene assay. As to conditions: filed as modulator, dose 1.56-6.25 µM, time 18.0 hrs.

Data set [7] has the same target. Put plainly: Modulation of full length human Nurr1 expressed in PC12 cells co-transfected with RXRalpha and luciferase reporter plasmid harboring NurRE response element assessed as increase in luciferase activity at 1.56 to 6.25 uM incubated for 18 by luciferase reporter gene assay. As to conditions: PC-12, filed as modulator, dose 1.56-6.25 µM, time 18.0 hrs.
Data set [8] has the same target. Put plainly: Modulation of full length human Nurr1 expressed in SKNBE(2) cells co-transfected with luciferase reporter plasmid harboring NurRE response element assessed as increase in luciferase activity at 1.56 to 6.25 uM incubated for 18 by luciferase reporter gene assay. Conditions: SKNBE2, filed as modulator, dose 1.56-6.25 µM, time 18.0 hrs. The procedure, abridged: (§2)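 Cells transfected (Lipofectamine 2000, 18 h) with full-length Nurr1 expression plasmid (2 μg) and 3xNBRE- or 3xNurRE-luciferase reporter (6 μg), no internal control normalisation; replated 10,000 cells/well, 4 h; ligand or vehicle in quadruplicate for 18 h; Britelite Plus luminescence as fold change over vehicle. Mean ± s.e.m. (n=4); one-way ANOVA versus vehicle.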

Data set [9] shares this target. Put plainly: Modulation of full length human Nurr1 expressed in PC12 cells co-transfected with luciferase reporter plasmid harboring NBRE response element assessed as decrease in luciferase activity at 1.56 to 6.25 uM incubated for 18 by luciferase reporter gene assay. Conditions: PC-12, filed as modulator, dose 1.56-6.25 µM, time 18.0 hrs. The procedure, abridged:
as §2

Data set [10] shares this target. Put plainly: Modulation of full length human Nurr1 expressed in PC12 cells co-transfected with luciferase reporter plasmid harboring NBRE response element assessed as increase in luciferase activity at 1.56 to 6.25 uM incubated for 18 by luciferase reporter gene assay. Conditions: PC-12, filed as modulator, dose 1.56-6.25 µM, time 18.0 hrs. The procedure, abridged:
as §2

The target is the same in data set [11]. Put plainly: Modulation of full length human Nurr1 expressed in SKNBE(2) cells co-transfected with RXRalpha and luciferase reporter plasmid harboring NurRE response element assessed as decrease in luciferase activity at 1.56 to 6.25 uM incubated for 18 by luciferase reporter gene assay. Conditions: SKNBE2, filed as modulator, dose 1.56-6.25 µM, time 18.0 hrs.

For data set [12] the target is unchanged. In words: Modulation of full length human Nurr1 expressed in SKNBE(2) cells co-transfected with luciferase reporter plasmid harboring NurRE response element assessed as decrease in luciferase activity at 1.56 to 6.25 uM incubated for 18 by luciferase reporter gene assay. Conditions: SKNBE2, filed as modulator, dose 1.56-6.25 µM, time 18.0 hrs. The gist of the method:
as §2

In a further data set the test system is SKNBE2. In words: Modulation of Gal4-fused VP16 expressed in SKNBE2 cells co-transfected with UAS repoter gene assessed as decrease in luciferase activity at 5 to 100 uM incubated for 18 hrs by luciferase reporter gene assay. Conditions: Human alphaherpesvirus 2, filed as modulator, dose 5-100 µM. The gist of the method:
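Cells in 10-cm dishes were transfected with Gal4-VP16 expression plasmid (2 μg) plus 5xUAS-luciferase reporter (2 μg) for 18 h. They were replated at 10,000 cells/well for 4 h, then given ligand or vehicle (water, ethanol or DMSO) in quadruplicate for 18 h. Luciferase was read with Britelite Plus. Fold change is versus vehicle-treated cells, with one-way ANOVA versus vehicle.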

For the next data set, the system named is HEK-293T. Put plainly: Cytotoxicity against human HEK293T cells assessed as reduction in cell viability at 5 to 100 uM incubated for 18 hrs by Cell titer-glo assay. Conditions: dose 5-100 µM. The gist of the method: (§3)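 Cells seeded at 1.5 million per 10-cm dish. Next day they were replated at 10,000 cells/well and rested 4 h. Ligand or vehicle (water, ethanol or DMSO, by ligand) was added in dose-response format in quadruplicate. After 18 h, viability was read by CellTiter-Glo luminescence. Data are mean ± s.e.m., generally representative of 2 independent experiments. One-way ANOVA versus vehicle.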

The next data set relates to PC-12. In words: Cytotoxicity against rat PC-12 cells assessed as reduction in cell viability at 5 to 100 uM incubated for 18 hrs by Cell titer-glo assay. As to conditions: pc-12, 18 h, dose 5-100 µM. The gist of the method: as §3
A general note: Cellular ATP, detected with luciferase, serves as a proxy for viable cell number.

The source made the active and inactive calls. The calls are words filed in the database; no cut-off is given here.

Chain of Nuclear receptor subfamily 4 group A member 2 (Homo sapiens) (P43354 whole entry): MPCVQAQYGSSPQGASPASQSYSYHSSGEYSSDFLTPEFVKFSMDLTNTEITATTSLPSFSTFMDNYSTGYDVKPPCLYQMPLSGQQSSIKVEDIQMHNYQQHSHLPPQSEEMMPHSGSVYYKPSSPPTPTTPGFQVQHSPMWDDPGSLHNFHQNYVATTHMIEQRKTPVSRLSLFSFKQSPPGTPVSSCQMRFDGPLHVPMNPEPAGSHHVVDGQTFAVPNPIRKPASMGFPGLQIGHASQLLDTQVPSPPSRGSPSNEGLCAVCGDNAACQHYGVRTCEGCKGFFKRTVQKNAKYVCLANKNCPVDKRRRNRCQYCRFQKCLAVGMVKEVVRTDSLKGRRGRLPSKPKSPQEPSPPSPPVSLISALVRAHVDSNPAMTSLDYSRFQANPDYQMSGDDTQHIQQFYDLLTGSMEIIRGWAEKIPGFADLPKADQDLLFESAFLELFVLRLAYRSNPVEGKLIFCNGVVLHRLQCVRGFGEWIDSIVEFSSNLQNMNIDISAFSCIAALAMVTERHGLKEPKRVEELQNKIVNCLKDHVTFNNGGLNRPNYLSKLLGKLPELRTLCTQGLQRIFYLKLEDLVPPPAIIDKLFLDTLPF

In the case of `CCN(CC)Cc1cc(Nc2ccnc3cc(Cl)ccc23)ccc1O` [AMODIAQUINE], the outcome in data set [1], in data set [2], in data set [3] and in data set [4] was Active.

Regarding `CC1=C(O)C(=O)C=C2C1=CC=C1[C@@]2(C)CC[C@@]2(C)[C@@H]3C[C@](C)(C(=O)O)CC[C@]3(C)CC[C@]12C` [CELASTROL], the result in data set [5], in data set [6], in data set [7], in [8], in data set [9] and in data set [10] was Active. Further, the outcome in [11] and in [12] was Active.

`CCN(CC)CCCC(C)Nc1ccnc2cc(Cl)ccc12` (centres undefined) [CHLOROQUINE]: the outcome in [1], in data set [2], in data set [3] and in [4] was Active.

For `CCCCCCCC(=O)c1c(O)cc(O)cc1CC(=O)OCC` [CYTOSPORONE B], the result with SKNBE2 was Active. Besides, the Activity result in the data set with HEK-293T and with PC-12 was “Toxic” in each case.
